The target in experiment [1] is T1, Hypoxia inducible factors; HIF-1-alpha, HIF-2-alpha (Homo sapiens, UniProt Q16665+Q99814). As to the kind of experiment: Inhibition of hypoxia-induced HIF1 activation in human LN229 cells expressing HRE-AP reporter gene preincubated for 1 hr under normoxia condition followed by 24 hrs incubation under hypoxia condition by HRE-luciferase reporter assay. It counts as cell-based. A digest of the protocol:
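HRE-luciferase dose-response: cells pre-treated 1 h, then 24 h hypoxia; luciferase measured in cell extracts; each compound run 5–21 times on separate days, in triplicate. IC50 obtained from a four-parameter logistic fit using a nonlinear mixed-effects model.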
A general note: Reporter assays use an easily measured gene product as a stand-in for the process of interest.

The target in experiment [2] is T1, Hypoxia inducible factors; HIF-1-alpha, HIF-2-alpha. As to the kind of experiment: Inhibition of hypoxia-induced HIF1 activation in human LN229 cells expressing VEGF reporter gene assessed as VEGF expression at 10 uM after 24 hrs incubation under hypoxia condition by luciferase reporter assay. It counts as cell-based. A digest of the protocol:
(§1)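 LN229 cells stably carrying a VEGF promoter-luciferase construct, pre-treated 1 h in normoxia with compound at 10 µM final, then 24 h in normoxia or hypoxia; luciferase measured in cell extracts; triplicate means ± SD.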

Experiment [3] shares this target. As to the kind of experiment: Inhibition of hypoxia-induced HIF1 activation in human LN229 cells expressing VEGF reporter gene assessed as VEGF expression at 10 uM preincubated for 1 hr under normoxia condition followed by 24 hrs incubation under hypoxia condition by luciferase reporter assay. Format: cell-based. The gist of the method: as §1
Experiment [4] shares this target. As to the kind of experiment: Inhibition of hypoxia-induced HIF1 activation in human LN229 cells expressing HRE-AP reporter gene at 5 uM preincubated for 1 hr under normoxia condition followed by 24 hrs incubation under hypoxia condition by HRE-luciferase reporter assay relative to control; values are per cent of control.
For experiment [5] the target is unchanged. Put plainly: Inhibition of hypoxia-induced HIF1 activation in human LN229 cells expressing HRE-AP reporter gene at 10 uM preincubated for 1 hr under normoxia condition followed by 24 hrs incubation under hypoxia condition by HRE-luciferase reporter assay relative to control; values are per cent of control.
The target is the same in experiment [6]. Put plainly: Inhibition of hypoxia-induced HIF1 activation in human LN229 cells expressing HRE-AP reporter gene at 2.5 uM preincubated for 1 hr under normoxia condition followed by 24 hrs incubation under hypoxia condition by HRE-luciferase reporter assay relative to control; values are per cent of control.
For experiment [7] the target is unchanged. Put plainly: Inhibition of hypoxia-induced HIF1 activation in human LN229 cells expressing HRE-AP reporter gene assessed as HRE remaining activity at 10 uM preincubated for 1 hr under normoxia condition followed by 24 hrs incubation under hypoxia condition by alkaline phosphatase reporter assay relative to control. It counts as cell-based. The gist of the method:
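LN229-HRE-AP cells pre-treated 1 h with compound or vehicle (1% DMSO), then 24 h in 1% O2 hypoxia incubator; cells lysed and alkaline phosphatase activity measured. Hits were compounds reducing hypoxic AP induction >50%; single assay.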

Experiment [8] has the same target. As to the kind of experiment: Inhibition of HIF1alpha expression in human LN229 cells assessed as reduction of HIF-1alpha accumulation at 100 nM preincubated for 1 hr under normoxia condition followed by 24 hrs incubation under hypoxia condition by Western blotting. It counts as functional, cell-based. The settings on record: LN-229.
The target is the same in experiment [9]. As to the kind of experiment: Inhibition of HIF1alpha expression in human LN229 cells assessed as reduction of HIF-1alpha accumulation at 20 uM preincubated for 1 hr under normoxia condition followed by 24 hrs incubation under hypoxia condition by Western blotting. It counts as functional, cell-based. The settings on record: LN-229. A digest of the protocol: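 LN229 glioma cells were pre-treated for 1 h with compound at 20 µM final, then incubated under normoxia or hypoxia for 24 h. HIF-1α accumulation was read by Western blot, with HIF-1α and actin immunoblotted.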
(Immunoblotting shows a protein as a band on a membrane.)

For experiment [10] the target is unchanged. Put plainly: Inhibition of HIF1alpha expression in human LN229 cells assessed as reduction of HIF-1alpha accumulation at <10 uM preincubated for 1 hr under normoxia condition followed by 24 hrs incubation under hypoxia condition by Western blotting. Format: functional, cell-based. Conditions: LN-229.

The structures appear in SMILES notation. Active and inactive are the calls of the source. No cut-off for these calls is given here.

As for `COc1cc(OC)cc(S(=O)(=O)N(Cc2ccc3c(c2)C=CC(C)(C)O3)CC(C)C)c1`, in experiment [1], the IC50 (as a rule, the concentration needed to halve the response being measured) was 1011 nM. Also, in experiment [2], the inhibition entry was “inactive”. For the same molecule, the inhibition result in [3] was “Active”.
Consider `COc1ccc(S(=O)(=O)N(Cc2ccc3c(c2)C=CC(C)(C)O3)CC(C)C)cc1OC`, for which the residual activity turned out to be 6% in [4], 1% in [5] and 21% in [6]. The molecule also yielded an IC50 in experiment [1] of 672 nM. Also, the inhibition result in experiment [2] was “inactive”. Further, the inhibition entry in experiment [3] is “Active”.
Regarding `COc1ccc(S(=O)(=O)N(Cc2ccc3c(c2)C=CC(C)(C)O3)C2CCCCC2)c(OC)c1`, the residual activity in [4] stood at 5%; in experiment [5], 1%; in experiment [6], 24%. The same molecule showed an IC50 in [1] of 1270 nM. Besides, in experiment [2], the inhibition result was “inactive”. In addition, the inhibition result in [3] is “Active”.
With `CC1(C)C=Cc2cc(CN(c3ccccc3)S(=O)(=O)c3cc(Cl)ccc3Cl)ccc2O1`, the residual activity in experiment [4] was determined as 51%; in [5] it was 35%; in experiment [6] it was 62%. Besides, the Activity in experiment [7] came to 54.2%.
Take `CC1(C)C=Cc2cc(CN(Cc3ccccc3)S(=O)(=O)c3ccc(Br)cc3OC(F)(F)F)ccc2O1`: the residual activity is 2% in experiment [4], 1% in experiment [5] and 15% in experiment [6]. Further, in [1], the IC50 was 508 nM. The inhibition entry in experiment [2] was “inactive”. In addition, the inhibition entry in experiment [3] is “Active”.
With `CC(C)CN(Cc1ccc2c(c1)C=CC(C)(C)O2)S(=O)(=O)c1cccc2ccccc12`, the residual activity in [4] turned out to be 4%; in experiment [5], 4%; in experiment [6] it was 6%. The same molecule registered an IC50 in [1] of 656 nM. Besides, the inhibition entry in experiment [2] is “inactive”. The inhibition result in experiment [3] was “Active”.
With `CC(C)CN(Cc1ccc2c(c1)C=CC(C)(C)O2)S(=O)(=O)c1ccc([N+](=O)[O-])cc1`, the figures for the residual activity in [4], in [5] and in [6] were 3%, 1% and 13%, respectively. In experiment [1], this molecule displayed an IC50 of 532 nM. The inhibition result in experiment [2] was “inactive”. In addition, the inhibition result in experiment [3] is “Active”.
As for `CC(C)CN(Cc1ccc2c(c1)C=CC(C)(C)O2)S(=O)(=O)c1cc(Cl)ccc1Cl`, the residual activity stood at 5% in experiment [4], 1% in experiment [5] and 23% in experiment [6]. The IC50 in [1] amounted to 731 nM. Besides, the inhibition entry in experiment [2] was “inactive”. For the same molecule, the inhibition entry in experiment [3] is “Active”.
`CC(C)C[C@H](NC(=O)[C@H](Cc1ccccc1)NC(=O)c1cnccn1)B(O)O`: the inhibition result in experiment [8] is “Active”.
Regarding `CC1(C)C=Cc2cc(CN(C3CCCCC3)S(=O)(=O)c3cccc4ccccc34)ccc2O1`, the residual activity was 37% in experiment [4], 37% in experiment [5] and 68% in experiment [6].
As to `CC1(C)C=Cc2cc(CN(c3ccccc3)S(=O)(=O)c3ccc([N+](=O)[O-])cc3)ccc2O1`, the values for the residual activity in experiment [4], in experiment [5] and in experiment [6] were 66%, 50% and 78%, respectively.
`COc1ccc(S(=O)(=O)N(Cc2ccc3c(c2)C=CC(C)(C)O3)c2ccccc2)cc1OC`: the residual activity in [4] is 2%; in experiment [5] it was 1%; in experiment [6], 18%. This molecule also returned an IC50 in [1] of 593 nM. Also, the inhibition entry in experiment [2] and in [10] was “inactive” in each case. For the same molecule, the inhibition entry in [3] and in experiment [9] was “Active” throughout. The Activity in experiment [7] came out at 28.9%.
